# Measured values reported in ChEMBL document CHEMBL1124794, “Synthesis, chemistry, and antineoplastic activity of alpha-halopyridinium salts: potential pyridone prodrugs of acylated vinylogous carbinolamine tumor inhibitors” (J Med Chem, 1990).
# Assays:
# P388 [1] = experiment: In vivo activity against P388 Lymphocytic Leukemia in CD2F1 mice at the dose of 50 mg/kg, activity expressed as body weight difference; type: functional, Mus musculus
# In short: (§1)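 CD2F1 mice were inoculated with ascitic fluid holding ca. 10^6 P388 cells. Drug was given daily from 24 h after inoculation, from solutions or suspensions made fresh each day, some as a saline suspension. TDS is survivors/initial animals on day 5. BWD is body weight on day 5 minus day 1. %T/C compares median survival of treated and control mice.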
# [2] = Half life at the concentration of 0.05 M.
# [3] = In vivo activity against murine M5076 tumor system at the dose of 25 mg/kg, activity expressed as body weight difference; type: functional, Mus musculus
# In short: (§2)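 M5076: ascitic fluid with ca. 10^6 cells inoculated ip into CD2F1 mice. Dosing started 24 h after inoculation and was then given every 4 days for four doses in total, from solutions or suspensions made fresh each day. Toxicity day survivors were scored on day 5. Body weight difference is day 14 minus day 1. %T/C is based on median survival time versus controls.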
# MX1 [4] = experiment: In vivo activity against murine MX-1 tumor system at the dose of 75 mg/kg, activity expressed as %T/C.; type: functional, Mus musculus
# [5] = Half life at the concentration of 0.02 M.; type: ADME
# [6] = In vivo activity against murine M5076 tumor system at the dose of 50 mg/kg, activity expressed as body weight difference; type: functional, Mus musculus
# [7] = Effect of phosphate buffer on the hydrolysis of alpha Fluoropyridinium Moity at the concentration of 0.10M, pH 8.0, 25 degree C.; type: ADME
# In short: (§3)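 α-Fluoropyridinium hydrolysis to pyridone in phosphate buffer at 0.02, 0.05 or 0.10 M, pH 6.5 or 8.0, ionic strength […] °C. Pyridinium UV absorbance maximum followed with time to give pseudo-first-order kobs and half-life.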
# [8] = In vivo activity against murine M5076 tumor system at the dose of 100 mg/kg, activity expressed as TDS; 6/10; type: functional, Mus musculus; in short: as §2
# L1210 [9] = experiment: In vivo activity against murine L1210 tumor system at the dose of 25 mg/kg, activity expressed as %T/C.; type: functional, Mus musculus
# In short: as §2, with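 “L1210 lymphocytic leukemia:” for “M5076:”, “injected” for “inoculated”, “repeated daily” for “then given every 4 days”, “five” for “four”, “5” for “14”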
# [10] = Effect of phosphate buffer on the hydrolysis of alpha Fluoropyridinium Moity at the concentration of 0.10M, pH 6.5, 25 degree C; type: ADME; in short: as §3
# MX1 [11] = experiment: In vivo activity against murine MX-1 tumor system at the dose of 75 mg/kg, activity expressed as TDS; 4/6; type: functional, Mus musculus
# MX1 [12] = experiment: In vivo activity against murine MX-1 tumor system at the dose of 37.5 mg/kg, activity expressed as %T/C.; type: functional, Mus musculus
# L1210 [13] = experiment: In vivo activity against murine L1210 tumor system at the dose of 60 mg/kg, activity expressed as body weight difference; T-C; type: functional, Mus musculus
# In short: as §2, with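 “L1210 lymphocytic leukemia:” for “M5076:”, “injected” for “inoculated”, “repeated daily” for “then given every 4 days”, “five” for “four”, “5” for “14”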
# [14] = In vivo activity against murine M5076 tumor system at the dose of 36 mg/kg, activity expressed as TDS; 10/10; type: functional, Mus musculus; in short: as §2
# [15] = In vivo activity against murine M5076 tumor system at the dose of 36 mg/kg, activity expressed as body weight difference; T-C; type: functional, Mus musculus; in short: as §2
# L1210 [16] = experiment: In vivo activity against murine L1210 tumor system at the dose of 100 mg/kg, activity expressed as body weight difference; T-C; type: functional, Mus musculus
# In short: as §2, with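 “L1210 lymphocytic leukemia:” for “M5076:”, “injected” for “inoculated”, “repeated daily” for “then given every 4 days”, “five” for “four”, “5” for “14”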
# [17] = Half life at the pH 4.0; type: ADME; conditions: buffer
# In short: (§4)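 Bis-carbamate in acetonitrile–water (1:1; buffer added to a 0.5 mg/mL acetonitrile solution), 0.05 M buffer, ionic strength 0.136 (KCl), 25 ± 0.1 °C. Buffers: phosphate pH 2.0; citrate pH 3.0–3.5; succinate pH 4.0; acetate pH 5.0; phosphate pH 6.0–8.0; borate pH 9.0; carbonate pH 10.0. HPLC bis-carbamate peak-area loss, ln(area0/areat) vs time slope = kobs. Duplicates averaged.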
# L1210 [18] = experiment: In vivo activity against murine L1210 tumor system at the dose of 166.7 mg/kg, activity expressed as TDS; 5/6; type: functional, Mus musculus
# In short: as §2, with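 “L1210 lymphocytic leukemia:” for “M5076:”, “injected” for “inoculated”, “repeated daily” for “then given every 4 days”, “five” for “four”, “5” for “14”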
# [19] = Half life at the buffer concentration of 0.025 M.; type: ADME
# In short: (§5)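 Bis-carbamate in acetonitrile–water (1:1), 25 ± 0.1 °C. Citrate buffer at pH 3.0 or phosphate buffer at pH 7.4, at 0.01, 0.025 or 0.05 M, ionic strength 0.136 (KCl). Kinetics followed by HPLC as the decrease in bis-carbamate peak area. The regression slope of ln(area0/areat) vs time gave pseudo-first-order kobs. Duplicates averaged.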
# [20] = In vivo activity against murine M5076 tumor system at the dose of 166.7 mg/kg, activity expressed as TDS; 4/10; type: functional, Mus musculus; in short: as §2
# [21] = Effect of pH on carbamate hydrolysis in 0.05 M buffer concentration at the pH 10.0, 25 degree C.; type: ADME; in short: as §4
# P388 [22] = experiment: In vivo activity against P388 Lymphocytic Leukemia in CD2F1 mice at the dose of 12.5 mg/kg, activity expressed as body weight difference; T-C; type: functional, Mus musculus; in short: as §1
# [23] = In vivo activity against murine M5076 tumor system at the dose of 60 mg/kg, activity expressed as KE; type: functional, Mus musculus
# [24] = In vivo activity against murine M5076 tumor system at the dose of 21.6 mg/kg, activity expressed as KE; type: functional, Mus musculus; in short: as §2
# [25] = In vivo activity against murine M5076 tumor system at the dose of 60 mg/kg, activity expressed as %T/C.; type: functional, Mus musculus
# [26] = In vivo activity against murine M5076 tumor system at the dose of 166.7 mg/kg, activity expressed as body weight difference; T-C; type: functional, Mus musculus; in short: as §2
# L1210 [27] = experiment: In vivo activity against murine L1210 tumor system at the dose of 21.6 mg/kg, activity expressed as TDS; 6/6; type: functional, Mus musculus
# In short: as §2, with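 “L1210 lymphocytic leukemia:” for “M5076:”, “injected” for “inoculated”, “repeated daily” for “then given every 4 days”, “five” for “four”, “5” for “14”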
# [28] = Half life at the pH 10.0; type: ADME; conditions: buffer; in short: as §4
# P388 [29] = experiment: In vivo activity against P388 Lymphocytic Leukemia in CD2F1 mice at the dose of 25 mg/kg, activity expressed as KE; type: functional, Mus musculus
# L1210 [30] = experiment: In vivo activity against murine L1210 tumor system at the dose of 36 mg/kg, activity expressed as body weight difference; T-C; type: functional, Mus musculus
# In short: as §2, with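 “L1210 lymphocytic leukemia:” for “M5076:”, “injected” for “inoculated”, “repeated daily” for “then given every 4 days”, “five” for “four”, “5” for “14”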
# [31] = Effect of phosphate buffer on carbamate hydrolysis in acetonitrile-water at the concentration of 0.025 M on pH 3.0, 25 degree C.; type: ADME; conditions: in the assay text read “citrate buffer” for “phosphate buffer”; in short: as §5
# [32] = In vivo activity against murine M5076 tumor system at the dose of 100 mg/kg, activity expressed as %T/C; 10/10.; type: functional, Mus musculus; in short: as §2
# L1210 [33] = experiment: In vivo activity against murine L1210 tumor system at the dose of 60mg/kg, activity expressed as %T/C.; type: functional, Mus musculus
# In short: as §2, with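 “L1210 lymphocytic leukemia:” for “M5076:”, “injected” for “inoculated”, “repeated daily” for “then given every 4 days”, “five” for “four”, “5” for “14”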
# [34] = In vivo activity against murine M5076 tumor system at the dose of 36 mg/kg, activity expressed as %T/C.; type: functional, Mus musculus; in short: as §2
# P388 [35] = experiment: In vivo activity against P388 Lymphocytic Leukemia in CD2F1 mice at the dose of 50 mg/kg, activity expressed as body weight difference; T-C; type: functional, Mus musculus; in short: as §1
# [36] = Half life at the pH 3.5; type: ADME; conditions: buffer; in short: as §4
smiles,measurement,setting,value
CC(C)NC(=O)OCc1c(COC(=O)NC(C)C)c(-c2cc[n+](C)c(F)c2)n2c1CCC2.[I-],BWD,P388 [1],-0.8 g
same,T1/2,[2],96.2 min
same,BWD,[3],0.4 g
same,T/C,MX1 [4],34%
same,half-life,[5],133 min
same,BWD,[6],1.4 g
same,K obs,[7],0.036 min⁻¹
same,TDS,[8],6
same,T/C,L1210 [9],118%
same,K obs,[10],0.0138 min⁻¹
same,TDS,MX1 [11],4
same,T/C,MX1 [12],69%
CC(C)NC(=O)OCc1c(COC(=O)NC(C)C)c(-c2ccn(C)c(=O)c2)n2c1CCC2,BWD,L1210 [13],-3.2 g
same,TDS,[14],10
same,BWD,[15],1.8 g
same,BWD,L1210 [16],-4.2 g
same,half-life,[17],46.7 min
same,TDS,L1210 [18],5
same,half-life,[19],51.9 min
same,TDS,[20],4
same,K obs,[21],0.0133 min⁻¹
same,BWD,P388 [22],-0.1 g
same,KE,[23],-1.79
same,KE,[24],-1.93
same,T/C,[25],114%
same,BWD,[26],-5.8 g
same,TDS,L1210 [27],6
same,half-life,[28],52.3 min
same,KE,P388 [29],-0.5
same,BWD,L1210 [30],-0.3 g
same,K obs,[31],0.0342 min⁻¹
same,TDS,[32],10
same,T/C,L1210 [33],141%
same,T/C,[34],117%
same,BWD,P388 [35],-0.6 g
same,half-life,[36],32.5 min
